Calls of active or inactive are those of the source. The rule behind the calls is not given here.
Tests used:
VSMC [1] = assay: Inhibition of PDGF-stimulated rat VSMC proliferation; assay type: functional
VSMC [2] = assay: Decrease in intracellular ROS level in PDGF-stimulated rat VSMC at 5 uM pretreated with compound for 30 mins measured after upto 23 hrs of post stimulation using H2DCF by flow cytometric analysis; assay type: functional, cell-based
Outline: (§1)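 Quiescent rat aortic VSMCs pretreated 30 min with 5 μM compound or vehicle, then stimulated with PDGF (20 ng/mL). At set times up to 23 h, total intracellular ROS measured by flow cytometry of oxidized H2DCF (H2DCFDA probe). n = 3, ANOVA.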

VSMC [3] = assay: Decrease in basal ROS level in PDGF-stimulated rat VSMC at 5 uM pretreated with compound for 30 mins measured after upto 23 hrs of post stimulation using H2DCF by flow cytometric analysis; assay type: functional; outline: as §1
VSMC [4] = assay: Inhibition of tubulin phosphorylation in PDGF-stimulated rat VSMC at 5 uM treated for 30 mins before 10 mins of cell stimulation by Western blot analysis; assay type: cell-based
VSMC [5] = assay: Antiproliferative activity against PDGF-stimulated rat VSMC transfected with HO-1 siRNA assessed as growth arrest after 24 hrs by immunoblot analysis; assay type: functional; details: in the assay text read “by cell counting” for “by immunoblot analysis”
Outline: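 Rat aortic VSMCs transfected with scrambled or HO-1-specific siRNA, then starved, treated with compound and stimulated with PDGF. Cells were counted after 24 h. HO-1 knockdown was checked by immunoblot. n = 3, Student's t-test.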

[6] = target: Mitogen-activated protein kinase 1 and 3 (ERK2 and ERK1) (Rattus norvegicus) (UniProt P63086+P21708); assay: Inhibition of ERK1/2 phosphorylation in PDGF-stimulated rat VSMC at 5 uM treated for 30 mins before 10 mins of cell stimulation by Western blot analysis
Chain of Mitogen-activated protein kinase 1 and 3 (ERK2 and ERK1) (Rattus norvegicus) (P21708 whole entry, looked up): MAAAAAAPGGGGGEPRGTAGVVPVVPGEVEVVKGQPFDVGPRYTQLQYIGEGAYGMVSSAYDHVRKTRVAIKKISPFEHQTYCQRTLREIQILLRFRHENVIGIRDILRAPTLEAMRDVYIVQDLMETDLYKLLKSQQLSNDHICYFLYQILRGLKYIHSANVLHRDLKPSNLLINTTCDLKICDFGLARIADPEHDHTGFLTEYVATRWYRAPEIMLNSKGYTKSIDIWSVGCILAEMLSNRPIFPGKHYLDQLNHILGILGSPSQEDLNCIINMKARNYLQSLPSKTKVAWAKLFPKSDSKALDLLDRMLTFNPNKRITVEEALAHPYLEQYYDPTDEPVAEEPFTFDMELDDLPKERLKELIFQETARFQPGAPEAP
Chain of Mitogen-activated protein kinase 1 and 3 (ERK2 and ERK1) (Rattus norvegicus) (P63086 whole entry, looked up): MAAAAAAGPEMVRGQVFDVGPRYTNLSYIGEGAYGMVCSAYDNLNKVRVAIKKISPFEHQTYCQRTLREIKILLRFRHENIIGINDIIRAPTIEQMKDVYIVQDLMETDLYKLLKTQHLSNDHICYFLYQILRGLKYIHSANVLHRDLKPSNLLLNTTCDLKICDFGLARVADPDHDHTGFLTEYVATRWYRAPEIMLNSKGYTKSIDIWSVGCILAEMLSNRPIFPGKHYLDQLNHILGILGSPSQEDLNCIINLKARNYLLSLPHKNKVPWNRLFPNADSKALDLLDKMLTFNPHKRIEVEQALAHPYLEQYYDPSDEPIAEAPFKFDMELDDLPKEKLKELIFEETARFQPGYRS
Outline: (§2)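 Quiescent rat aortic VSMCs (serum-free DMEM 24 h) pretreated 30 min with vehicle or 5 μM compound, then stimulated with PDGF (20 ng/mL) for 10 min. Total lysates analysed by Western blot for phospho-AKT, ERK, JNK, STAT3 and p38, with tubulin or actin.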

VSMC [7] = assay: Induction of HO-1 protein expression in Nrf2-deficient PDGF-stimulated rat VSMC; assay type: functional
Rattus norvegicus [8] = species on record: Rattus norvegicus; assay: Inhibition of NF-kappaB activation in rat VSMC at 5 uM
VSMC [9] = assay: Induction of HO-1 protein expression in rat VSMC at 5 uM measured after 16 hrs in presence of 10 to 100 uM of HIF-1alpha inhibitor […] treated for 15 mins by immunoblot analysis; assay type: functional
Outline: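 Rat aortic VSMCs pretreated 15 min with the HIF-1α inhibitor YC-1 at graded levels (up to 100 μM), then given 5 μM compound or vehicle for 16 h. HO-1 read by immunoblot.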

VSMC [10] = assay: Inhibition of p38 phosphorylation in PDGF-stimulated rat VSMC at 5 uM treated for 30 mins before 10 mins of cell stimulation by Western blot analysis; assay type: cell-based; outline: as §2
[11] = target: Mitogen-activated protein kinase 8 (Rattus norvegicus) (UniProt P49185); assay: Inhibition of JNK1/2 phosphorylation in PDGF-stimulated rat VSMC at 5 uM treated for 30 mins before 10 mins of cell stimulation by Western blot analysis; assay type: cell-based; outline: as §2
Chain of Mitogen-activated protein kinase 8 (Rattus norvegicus) (P49185 whole entry): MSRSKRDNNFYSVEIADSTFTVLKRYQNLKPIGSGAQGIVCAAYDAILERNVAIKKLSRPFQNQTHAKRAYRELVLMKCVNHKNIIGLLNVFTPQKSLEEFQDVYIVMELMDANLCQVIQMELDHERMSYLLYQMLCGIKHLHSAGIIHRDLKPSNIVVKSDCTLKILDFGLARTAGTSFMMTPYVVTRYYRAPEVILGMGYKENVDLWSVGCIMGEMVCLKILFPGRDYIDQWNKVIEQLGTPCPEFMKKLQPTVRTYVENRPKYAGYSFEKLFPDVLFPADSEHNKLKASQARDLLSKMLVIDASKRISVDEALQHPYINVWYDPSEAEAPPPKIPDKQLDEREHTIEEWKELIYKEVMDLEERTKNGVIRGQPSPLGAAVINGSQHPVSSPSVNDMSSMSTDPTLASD

VSMC [12] = assay: Inhibition of PDGF-stimulated rat VSMC proliferation after 24 hrs; assay type: functional
Outline: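 Quiescent rat aortic VSMCs treated with compound (1–10 μM) or vehicle, then stimulated with PDGF (20 ng/mL) for 24 h. Cells were counted; the increase in cell number in vehicle-treated cells was set to 100%.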

Rattus norvegicus [13] = species on record: Rattus norvegicus; assay: Effect on p38 MAPK activation in PDGF-stimulated rat VSMC assessed as phosphorylation at 5 uM treated for 30 mins followed by stimulated with PDGF for 10 mins by immunoblot analysis
Outline: (§3)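 Quiescent rat aortic VSMCs pretreated 30 min with vehicle or 5 μM compound, then stimulated with PDGF for 10 or 60 min. Total lysates immunoblotted for phospho-p38 and total p38. Three independent experiments.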

VSMC [14] = assay: Increase in HO-1 protein expression in rat VSMC at 5 uM after 16 hrs by immunoblot analysis; assay type: functional
Outline: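 Rat aortic VSMCs treated 16 h with vehicle, compound (5 μM) or cobalt protoporphyrin (10 μM). Total lysates immunoblotted for HO-1 and actin. Three independent experiments.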

VSMC [15] = assay: Inhibition of AKT phosphorylation in PDGF-stimulated rat VSMC at 5 uM treated for 30 mins before 10 mins of cell stimulation by Western blot analysis; assay type: cell-based; outline: as §2
[16] = Cell cycle arrest in PDGF-induced rat VSMC assessed as accumulation at G0/G1 phase at 5 uM treated for 30 mins followed by induced with PDGF for 28 hrs by propidium iodide staining by flow cytometry; assay type: functional, cell-based
Outline: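 Quiescent rat aortic VSMCs pretreated 30 min with 5 μM compound, then stimulated with PDGF (20 ng/mL) for 28 h. Nuclei stained with propidium iodide; cell-cycle distribution by flow cytometry. n = 3.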

[17] = Cytotoxicity against rat VSMC assessed as detachment of the cells at >25 uM after 48 hrs by trypan blue exclusion assay; assay type: cell-based
Outline: (§4)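 Cultured rat aortic VSMCs exposed to compound for 48 h. Viability by trypan blue exclusion, with cell morphology and detachment also noted.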

[18] = Cytotoxicity against rat VSMC assessed as cell viability at >25 uM after 48 hrs by trypan blue exclusion assay; assay type: cell-based; details: VSMC (vascular smooth muscle cells), read-out: Activity; outline: as §4
VSMC [19] = assay: Accumulation of HIF-1alpha in PDGF-stimulated rat VSMC at 5 uM after 4 hrs by immunoblot analysis; assay type: functional
Outline: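 Primary aortic smooth muscle cells from male Sprague-Dawley rats, made quiescent in serum-free DMEM for 24 h. Pretreated with compound or vehicle, then stimulated with PDGF. After 4 h, total cell lysates were immunoblotted for HIF-1α, with actin as loading control.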

[20] = target: Signal transducer and activator of transcription 3 (Rattus norvegicus) (UniProt P52631); assay: Inhibition of STAT3 phosphorylation in PDGF-stimulated rat VSMC at 5 uM treated for 30 mins before 10 mins of cell stimulation by Western blot analysis; outline: as §2
Chain of Signal transducer and activator of transcription 3 (Rattus norvegicus) (P52631 whole entry): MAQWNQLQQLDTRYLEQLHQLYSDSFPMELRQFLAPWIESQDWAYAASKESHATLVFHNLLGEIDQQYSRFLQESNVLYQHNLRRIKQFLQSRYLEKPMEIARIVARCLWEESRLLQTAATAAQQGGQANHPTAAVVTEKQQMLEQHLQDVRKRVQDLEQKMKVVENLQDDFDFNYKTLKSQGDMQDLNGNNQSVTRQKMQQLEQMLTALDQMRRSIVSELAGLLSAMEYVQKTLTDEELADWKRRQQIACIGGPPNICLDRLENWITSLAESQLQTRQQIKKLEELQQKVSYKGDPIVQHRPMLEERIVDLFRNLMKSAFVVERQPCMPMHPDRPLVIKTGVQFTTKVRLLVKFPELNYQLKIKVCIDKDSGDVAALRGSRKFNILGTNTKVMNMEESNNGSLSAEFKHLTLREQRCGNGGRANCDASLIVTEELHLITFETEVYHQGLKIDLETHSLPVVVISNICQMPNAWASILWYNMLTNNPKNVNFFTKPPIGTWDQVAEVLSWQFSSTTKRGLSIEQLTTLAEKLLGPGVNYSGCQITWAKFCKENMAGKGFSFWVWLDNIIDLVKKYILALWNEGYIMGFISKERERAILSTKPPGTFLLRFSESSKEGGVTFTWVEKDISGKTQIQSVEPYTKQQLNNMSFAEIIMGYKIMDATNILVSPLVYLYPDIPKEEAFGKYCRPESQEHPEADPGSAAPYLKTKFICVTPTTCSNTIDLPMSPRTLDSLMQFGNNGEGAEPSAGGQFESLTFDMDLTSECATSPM

VSMC [21] = assay: Induction of cell cycle arrest in rat VSMC at G1 phase assessed as inhibition of retinoblastoma protein phosphorylation treated for 30 mins before 12 hrs of PDGF challenge by Western blot analysis; assay type: functional, cell-based
Rattus norvegicus [22] = species on record: Rattus norvegicus; assay: Effect on p38 MAPK activation in PDGF-stimulated rat VSMC assessed as phosphorylation at 5 uM treated for 30 mins followed by stimulated with PDGF for 60 mins by immunoblot analysis; outline: as §3
[23] = Cytotoxicity against rat VSMC assessed as morphological changes at >25 uM after 48 hrs by trypan blue exclusion assay; outline: as §4
VSMC [24] = assay: Antiproliferative activity against PDGF-stimulated rat VSMC assessed as inhibition of DNA synthesis at 5 uM after 24 hrs by [3H]-thymidine incorporation assay in presence of p38 kinase inhibitor SB203580; assay type: functional
Outline: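 Rat aortic VSMCs starved 48 h. Treated with compound (5 μM), p38 inhibitor SB203580 (10 μM) and PDGF-BB (20 ng/mL) as indicated. Pulse-labelled with methyl-3H-thymidine (2 μCi/mL) for the final 6 h of 24 h. TCA-precipitated material was dissolved in 0.4 M NaOH and counted. n = 3, Student's t-test.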

Rattus norvegicus [25] = species on record: Rattus norvegicus; assay: Inhibition of TNFalpha-induced NF-kappaB binding activity in rat VSMC at 5 uM pretreated for 30 mins before 45 mins of TNFalpha stimulation by gel shift assay
Outline: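 Rat aortic VSMCs in six-well plates preincubated 30 min with vehicle or compound, then treated with TNF-α (10 ng/mL). NF-κB DNA binding in nuclear extracts measured by electrophoretic mobility shift assay.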

VSMC [26] = assay: Inhibition of PDGF-induced DNA synthesis in rat VSMC assessed as [3H]thymidine incorporation into DNA at 5 uM treated for 30 mins before 24 hrs of PDGF challenge; assay type: functional
Outline: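 Quiescent rat aortic VSMCs (starved 48 h) pretreated 30 min with 5 μM compound, then stimulated with PDGF-BB (20 ng/mL). Methyl-3H-thymidine (2 μCi/mL) pulse for the last 6 h of 24 h. TCA-insoluble radioactivity measured after NaOH solubilisation.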

VSMC [27] = assay: Inhibition of rat VSMC proliferation at 5 uM; assay type: functional

Q: With O=C(/C=C/c1ccc(O)c(O)c1)OCCc1ccccc1 [CAFFEIC ACID PHENETHYL ESTER] as the compound, how does the inhibition (VSMC [1]) read?
A: Its inhibition is “Dose-dependent effect”.

Q: And the Activity (VSMC [2])?
A: The Activity was “Active”.

Q: What about the Activity (VSMC [3]) of the same compound?
A: The Activity was “Active”.

Q: And the Activity (VSMC [4])?
A: The Activity was “inactive”.

Q: What about the “growth inhibition (GI)” value (VSMC [5]) of the same compound?
A: Its value is “inactive”.

Q: And the Activity [6]?
A: The Activity was “inactive”.

Q: What about the Activity (VSMC [7]) of the same compound?
A: Its Activity is “Active”.

Q: What about the Activity (Rattus norvegicus [8]) of the same compound?
A: The Activity was “inactive”.

Q: What about the Activity (VSMC [9]) of the same compound?
A: Its Activity is “inactive”.

Q: And the Activity (VSMC [10])?
A: Its Activity is “inactive”.

Q: And the Activity [11]?
A: Its Activity is “inactive”.

Q: And the inhibition (VSMC [12])?
A: The inhibition was “Dose-dependent effect”.

Q: And the Activity (Rattus norvegicus [13])?
A: Its Activity is “Active”.

Q: What about the Activity (VSMC [14]) of the same compound?
A: Its Activity is “Active”.

Q: And the Activity (VSMC [15])?
A: The Activity was “inactive”.

Q: And the Activity [16]?
A: The Activity was “Active”.

Q: And the Activity [17]?
A: The Activity was “Toxic”.

Q: What about the viability at 48 h [18] of the same compound?
A: Its viability at 48 h is 65%.

Q: And the Activity (VSMC [19])?
A: The Activity was “Active”.

Q: What about the Activity [20] of the same compound?
A: The Activity was “inactive”.

Q: What about the inhibition (VSMC [21]) of the same compound?
A: The inhibition was “Active”.

Q: What about the Activity (Rattus norvegicus [22]) of the same compound?
A: The Activity was “Active”.

Q: What about the Activity [23] of the same compound?
A: The Activity was “Toxic”.

Q: What about the inhibition (VSMC [24]) of the same compound?
A: The inhibition was “inactive”.

Q: What about the Activity (Rattus norvegicus [25]) of the same compound?
A: The Activity was “inactive”.

Q: And the Activity (VSMC [26])?
A: The Activity was “Active”.

Q: What about the Activity (VSMC [27]) of the same compound?
A: The Activity was “Active”.
